Source: PubChem (several laboratories)
A1 inh: inhibitors of the anti-apoptotic protein A1, read as caspase activation; MEF A1-2A-BIM cells, Caspase-Glo 3/7 luminescence, 3 h; percent of clofoctol response, vehicle zero; caspase activation, % (concentration not given with the values); actives 0.066% (n = 330,000); AID 2462;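 active means over half of replicate activation scores above 10%, or exactly half above 10 with the replicate mean above 10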
MC4R ag barr: human MC4R agonism via beta-arrestin. actives 0.98% (n = 360,000). activation, % at 8.9 µM. U2OS MC4R beta-arrestin complementation, luminescence; percent of melanotan II response, DMSO zero. AID 540308. P32245;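 active means activation above a per-plate cutoff, the mean activation of sample wells on that plate plus 3 SD, cut at about 8% in these data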
Target sequence (P32245 whole entry, looked up): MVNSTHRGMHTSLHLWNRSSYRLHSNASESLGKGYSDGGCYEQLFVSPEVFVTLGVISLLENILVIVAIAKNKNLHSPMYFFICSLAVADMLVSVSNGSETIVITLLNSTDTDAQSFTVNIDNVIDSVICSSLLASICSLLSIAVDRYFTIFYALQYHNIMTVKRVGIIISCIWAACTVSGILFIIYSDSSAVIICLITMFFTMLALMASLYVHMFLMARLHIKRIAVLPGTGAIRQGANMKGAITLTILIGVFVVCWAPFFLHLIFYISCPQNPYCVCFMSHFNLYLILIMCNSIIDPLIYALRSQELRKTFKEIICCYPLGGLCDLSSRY
MC4R antagonist: human MC4R antagonism in cAMP assay | P32245 | MC4R-expressing cells, MTII-stimulated cAMP, LANCE TR-FRET | inhibition, % at 6.5 µM | actives 0.48% (n = 360,000);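 active means inhibition above its plate's cutoff, the mean of tested wells on that plate plus 3 SD, cut at about 29% in these data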;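 further: 0% = Melanotan II alone and 100% = Melanotan II plus saturating MCL0020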
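system = U2OS cells with stable human MC4R expression | also added = Melanotan II challenge after compound preincubation | dosing = one concentration, 6.5 µM nominal | incubation = compound 30 min, challenge 1 h, detection 1 h | measured by = TR-FRET with Eu-cAMP and labeled anti-cAMP, 671 nm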
Tb MetRS inh: Trypanosoma brucei MetRS inhibition; purified T. brucei MetRS, ATP depletion, Kinase-Glo luminescence; inhibition, % at 11.9 µM; actives 0.4% (n = 360,000);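 active means inhibition above a per-plate cutoff of the control wells' mean inhibition plus 3 SD, cut at about 5.5% in these data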;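 further: 0% = DMSO wells median and 100% = median of wells with control inhibitor compound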
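Test system – parasite MetRS enzyme · Reagent – substrates ATP, L-methionine and bulk Escherichia coli tRNA · Doses – 11.9 µM compound single dose, 0.9% DMSO · Times – 15 min enzyme-compound preincubation, 2 h reaction, 10 min detection, 25 °C · Signal – Kinase-Glo luminescence, ATP depletion format · Controls – DMSO-only wells as low control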
NALP1 inh: inhibitors of NALP1 inflammasome in yeast | actives 0.61% (n = 280,000) | inhibition, % at 10 µM | AID 2071 | S. cerevisiae NALP1/ASC/caspase-1 growth, X-gal OD620, 72 h; in the data active means inhibition mostly above about 24%, no sharp cut-off; inactive means mostly below about 32%
NALP3 yeast inh: inhibitors of NALP3 inflammasome in yeast; Yeast reconstituted NLRP3/ASC/caspase-1, beta-gal luminescence, 24 h; inhibition, % at 10 µM; actives 0.39% (n = 330,000); AID 2825;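 active means inhibition of 50% or more; inactive means inhibition below 50%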;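 further: plate controls were induced DMSO wells for no effect and uninduced yeast grown without galactose for full effect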
* marks the source's active call; other numbers are inactive results; nt = not tested or not shown. Rows were chosen to be rich in hits. Some 2.5% of all compounds tested hit in one or more screens of this group.

SMILES	A1 inh	MC4R ag barr	MC4R antagonist	Tb MetRS inh	NALP1 inh	NALP3 yeast inh
COc1ccc(OC)c(NC(=O)C2CCN(S(=O)(=O)c3cccs3)CC2)c1	0	-1	2	-1	39*	2
CC1(C(=O)OCC(=O)NNC(=O)COc2ccc(Cl)cc2)CC1(Cl)Cl (centres undefined)	1	-1	-3	0	nt	13
COc1ccc(CNCCC(c2ccc(F)cc2)c2ccc(OC)cc2)cc1 (centres undefined)	0	2	1	0	79*	23
COc1ccc(/C=C\C(=O)O[C@@H]2C(O)C(O[C@@H]3OC(C)[C@H](O[C@@H]4OCC(O[C@H]5O[C@H](CO)[C@@H](O)C(O)C5O)C(O)C4O)C(O)C3O)[C@H](OC(=O)[C@]34CCC(C)(C)C[C@@H]3C3=CCC5[C@@]6(C)CC(O)C(O[C@@H]7OC(CO)C(O)[C@H](O)[C@H]7O)[C@@](C)(C(=O)O)C6CC[C@@]5(C)[C@]3(CO)CC4)O[C@H]2C)cc1 (some centres undefined)	1	-1	66*	0	nt	26
CCc1cccc(NC(=O)C2CCN(S(=O)(=O)c3ccc4c(c3)NC(=O)CO4)CC2)c1	9.7*	1	-1	0	8	1
CCOCCCn1c(SCC(=O)NC2CCCCC2)nc2ccccc2c1=O	nt	3	8	0	nt	nt
COc1ccc(C(CCNC(C)c2ccccc2)c2ccc(F)cc2)cc1 (centres undefined)	1	8	7	0	43*	29
COc1ccc(N2CCN(S(=O)(=O)c3ccc(Cl)c(C(F)(F)F)c3)CC2)cc1	0	8.5*	6	0	24	6
O=C(CSc1n[nH]c(-c2ccccc2)n1)Nc1ccc(N2CCOCC2)cc1	-1	-1	9	0	16	-1
O=C(NCCC1=CCCCC1)C(c1ccccc1)c1ccccc1	0	8.5*	2	-1	1	4
Cc1cc(C)c(NC(=O)c2ccccc2CCc2ccccc2)c(C)c1	0	29*	0	0	1	-8
CCOC(=O)c1cccc(NS(=O)(=O)Cc2ccccc2)c1	1	1	21	0	44*	10
COc1ccccc1NC(=O)NNC(=O)c1ccncc1	nt	-1	6	0	nt	nt
CC(=O)c1cccc(CN2CCC(n3nccc3NC(=O)CCOc3ccccc3)CC2)c1	1	-2	5	0	31*	18
CC1C(=O)N2CCCc3cc(NC(=O)c4ccccc4F)cc1c32 (centres undefined)	0	-2	-2	0	nt	7
CCN1CCN(c2c(Cl)cccc2NC(=O)c2ccc([N+](=O)[O-])o2)CC1	1	-2	4	0	31*	36
Cc1cc(N2CCCC2=O)cc(C)c1S(=O)(=O)Nc1c(C)nn(C)c1C	0	-2	4	-1	-4	4
Cc1ccccc1C1c2[nH]c3ccccc3c2C[C@H]2C(=O)N(C3CCN(Cc4ccccc4)CC3)CC(=O)N12 (some centres undefined)	1	2	18	0	6	21
COC(=O)CCc1sc(NC2CCCCC2)nc1-c1ccc(OC)cc1	2	-3	11	0	15	-3
CCOC(=O)c1cnc2c(C(=O)OCC)cnn2c1N	0	-1	12	5	38*	9
CC(C)(C)OC(=O)N1CCC[C@H]1C(=O)NCc1ccc(F)cc1F	nt	nt	nt	0	nt	nt
O=C(COC(=O)Cn1cnc2ccccc21)Nc1ccc(Br)cc1	nt	1	14	0	nt	nt
CCOc1ccc(/C=N/NC(=O)C(O)c2ccccc2)c(O)c1 (centres undefined)	0	0	2	-1	-17	15
Cn1c(SCC(=O)Nc2ccccc2)nnc1-c1ccc(NC(=O)CCc2ccccc2)cc1	0	9.3*	0	0	-20	3
C[C@H]1CN(c2ccccc2)C(=O)[C@@H]1CC(=O)Nc1ccccc1	nt	1	13	0	nt	nt
SMILES	A1 inh	MC4R ag barr	MC4R antagonist	Tb MetRS inh	NALP1 inh	NALP3 yeast inh
CS(=O)(=O)N1CCC(Oc2ccccc2C(=O)N2CCCCC2CO)CC1 (centres undefined)	0	-1	-4	1	-6	0
CCc1ccc2nc(N(CCN(C)C)C(=O)/C=C/c3cccs3)sc2c1	0	0	7	0	27	25
Cc1ccc(-c2ccc(/C=N/n3cnnc3)o2)cc1	0	-1	-9	0	39*	15
COC(=O)c1sc(NC(=O)c2cc3c(s2)CCCC3)nc1C	-6	1	2	-1	33*	20
Cc1ccc(-n2nc(C)c3c(C)c(CCC(=O)NC(C)c4ccccc4)c(C)nc32)cc1 (centres undefined)	1	-1	8	0	39*	14
Cc1cnc(NC(=O)C2(C)CCN2C(=O)C(C)C)s1 (centres undefined)	nt	-1	2	0	nt	nt
O=C(Nc1cnn(Cc2ccc(F)cc2)c1)c1cc2nc(-c3ccco3)cc(C(F)(F)F)n2n1	-1	9.2*	4	-1	-20	3
COc1ccc(-c2nnc3sc(COc4ccc(C)cc4)nn23)cc1	-1	7	29*	-1	-7	33
O=C(Nc1ccccc1)Nc1nnc(-c2ccccc2)o1	0	0	8	0	25*	14
CSc1nc(-c2ccccc2)nc(N2CCCC2)c1C(C)=O	-1	0	4	0	4	-6
CC(C)NC(=O)N(C)C[C@H]1OCc2cnnn2CCCC(=O)N([C@H](C)CO)C[C@H]1C	nt	1	-2	-2	nt	nt
COc1cc([N+](=O)[O-])c(N2CCOCC2)c([N+](=O)[O-])c1OC	1	-1	6	-1	42*	5
CC(C)NC(=O)N1Cc2cc(C(=O)NC3CCC3)nc(-c3cccc(-c4cncnc4)c3)c2[C@H]1CCO	nt	nt	nt	-1	nt	nt
CCOc1ccc(C(=O)Cc2cc(OC)c(OC)cc2[N+](=O)[O-])cc1	0	12*	-3	0	4	14
N=c1n(CCN2CCCCC2)c2ccccc2n1CC(O)c1cccc(Br)c1 (centres undefined)	1	1	-1	-1	10	18
CCOC(=O)[C@]12CCCC=C1N(CCc1ccc(OC)c(OC)c1)C(=O)[C@H](CC(=O)NCCCCc1ccccc1)C2	nt	nt	nt	0	nt	nt
O=C(c1ccncc1)N1N=C(c2ccc(Br)cc2)CC1c1ccccc1O (centres undefined)	1	-1	12	1	18	-20
COc1ccccc1N1CCN(C(=O)c2ccc(COc3cccc4c3OC(C)(C)C4)cc2)CC1	-1	-2	9	0	nt	25
COc1ccc(C2CCc3cc(OC)c(OC)cc3C2NC=O)cc1OC (centres undefined)	nt	-1	1	0	nt	nt
C=C(C)COc1ccc(-c2[nH]ncc2-c2ccccc2OC)c(O)c1	1	9.2*	2	-1	-11	8
CCOC(=O)CCCCCC(=O)Nc1ccc2c(c1)C(=O)N([C@@H](C)CO)C[C@H](C)[C@H](CN(C)C(=O)c1ccccc1)OCCCC[C@H](C)O2	nt	-1	-1	-1	nt	nt
COc1ccc(C(=O)Nn2c(SCC(=O)NCc3ccccc3)nc3ccccc3c2=O)cc1	1	-2	1	-1	38*	1
COc1ccc(N/N=C(\C#N)C(N)=O)cc1	-1	-2	-23	0	17	7
